Source: ChEMBL document CHEMBL3244241, “Synthesis of cephalotaxine esters and correlation of their structures with antitumor activity” (J Med Chem, 1977)
Activity calls are given as the source filed them. The calls are words filed in the database; no cut-off is given here.

Assays:
P388 [1] = test: Antitumor activity against mouse P388 cells allografted in DBA/2 mouse assessed as host survival at 1.9 mg/kg/day, ip for 9 days compound administered through water+alcohol vehicle relative to control; format: functional; details: route intraperitoneal
Method in brief: (§1)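 P388 lymphocytic leukemia in DBA/2 mice. Dosing was one intraperitoneal injection per day for 9 days in the vehicle stated. […] Duplicate tests were run for some doses.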

Mus musculus [2] = test: Toxicity in DBA/2 mouse allografted with mouse P388 cells assessed as change in body weight at 40 mg/kg/day, ip for 9 days compound administered through water+alcohol+acetone vehicle; format: organism-based; design: route intraperitoneal; details: in vivo, 216 h
Method in brief: (§2)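 DBA/2 mice bearing P388 lymphocytic leukemia received one intraperitoneal injection per day for 9 days, given in the vehicle named for each test (water/alcohol-based, saline or saline + Tween 80). Toxicity was noted during dosing alongside survival scoring (T/C, treated versus control mean survival time).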

Mus musculus [3] = test: Toxicity in DBA/2 mouse allografted with mouse P388 cells assessed as change in body weight at 1.9 mg/kg/day, ip for 9 days compound administered through water+alcohol vehicle; format: organism-based; design: route intraperitoneal; details: in vivo, 216 h; method in brief: as §2
Mus musculus [4] = test: Toxicity in DBA/2 mouse allografted with mouse P388 cells assessed as change in body weight at 80 mg/kg/day, ip for 9 days compound administered through water+alcohol+acetone vehicle; format: organism-based; design: route intraperitoneal; details: in vivo, 216 h; method in brief: as §2
Mus musculus [5] = test: Toxicity in DBA/2 mouse allografted with mouse P388 cells assessed as change in body weight at 10 mg/kg/day, ip for 9 days compound administered through water+alcohol+acetone vehicle; format: organism-based; design: route intraperitoneal; details: in vivo, 216 h; method in brief: as §2
P388 [6] = test: Antitumor activity against mouse P388 cells allografted in DBA/2 mouse assessed as host survival at 40 mg/kg/day, ip for 9 days compound administered through water+alcohol+acetone vehicle relative to control; format: functional; details: route intraperitoneal; method in brief: as §1
P388 [7] = test: Antitumor activity against mouse P388 cells allografted in DBA/2 mouse assessed as host survival at 20 mg/kg/day, ip for 9 days compound administered through water+alcohol+acetone vehicle relative to control; format: functional; details: route intraperitoneal; method in brief: as §1
P388 [8] = test: Antitumor activity against mouse P388 cells allografted in DBA/2 mouse assessed as host survival at 4.4 mg/kg/day, ip for 9 days compound administered through water+alcohol vehicle relative to control; format: functional; details: route intraperitoneal; method in brief: as §1
P388 [9] = test: Antitumor activity against mouse P388 cells allografted in DBA/2 mouse assessed as host survival at 80 mg/kg/day, ip for 9 days compound administered through water+alcohol+acetone vehicle relative to control; format: functional; details: route intraperitoneal; method in brief: as §1
P388 [10] = test: Antitumor activity against mouse P388 cells allografted in DBA/2 mouse assessed as host survival at 10 mg/kg/day, ip for 9 days compound administered through water+alcohol+acetone vehicle relative to control; format: functional; details: route intraperitoneal; method in brief: as §1
Mus musculus [11] = test: Toxicity in DBA/2 mouse allografted with mouse P388 cells assessed as change in body weight at 20 mg/kg/day, ip for 9 days compound administered through water+alcohol+acetone vehicle; format: organism-based; design: route intraperitoneal; details: in vivo, 216 h; method in brief: as §2
Mus musculus [12] = test: Toxicity in DBA/2 mouse allografted with mouse P388 cells assessed as change in body weight at 4.4 mg/kg/day, ip for 9 days compound administered through water+alcohol vehicle; format: organism-based; design: route intraperitoneal; details: in vivo, 216 h; method in brief: as §2
Mus musculus [13] = test: Toxicity in DBA/2 mouse allografted with mouse P388 cells at 480 mg/kg/day, ip for 9 days; format: organism-based; design: route intraperitoneal; details: in vivo, 216 h; method in brief: as §2
P388 [14] = test: Antitumor activity against mouse P388 cells allografted in ip dosed DBA/2 mouse administered for 9 days; format: functional, organism-based
Method in brief: (§3)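 P388 lymphocytic leukemia in DBA/2 mice; one intraperitoneal injection per day for 9 days. […] Injection vehicles were water + alcohol, saline + Tween 80, or aqueous 0.5% citric acid. Some tests were duplicated, and 30-day cures were recorded.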

Mus musculus [15] = test: Toxicity in DBA/2 mouse allografted with mouse P388 cells at 400 mg/kg/day, ip for 9 days; format: organism-based; design: route intraperitoneal; details: in vivo, 216 h; method in brief: as §2
Mus musculus [16] = test: Toxicity in DBA/2 mouse allografted with mouse P388 cells assessed as change in body weight at 160 mg/kg/day, ip for 9 days compound administered through water+alcohol vehicle; format: organism-based; design: route intraperitoneal; details: in vivo, 216 h; method in brief: as §2
Mus musculus [17] = test: Toxicity in DBA/2 mouse allografted with mouse P388 cells assessed as change in body weight at 80 mg/kg/day, ip for 9 days compound administered through water+alcohol vehicle; format: organism-based; design: route intraperitoneal; details: in vivo, 216 h; method in brief: as §2
P388 [18] = test: Antitumor activity against mouse P388 cells allografted in DBA/2 mouse assessed as host survival at 80 mg/kg/day, ip for 9 days compound administered through water+alcohol vehicle relative to control; format: functional; details: route intraperitoneal; method in brief: as §1
Mus musculus [19] = test: Toxicity in DBA/2 mouse allografted with mouse P388 cells assessed as change in body weight at 365 mg/kg/day, ip for 9 days compound administered through water+alcohol vehicle; format: organism-based; design: route intraperitoneal; details: in vivo, 216 h; method in brief: as §2
P388 [20] = test: Antitumor activity against mouse P388 cells allografted in DBA/2 mouse assessed as host survival at 240 mg/kg/day, ip for 9 days compound administered through water+alcohol vehicle relative to control; format: functional; details: route intraperitoneal; method in brief: as §1
Mus musculus [21] = test: Toxicity in DBA/2 mouse allografted with mouse P388 cells assessed as change in body weight at 240 mg/kg/day, ip for 9 days compound administered through water+alcohol vehicle; format: organism-based; design: route intraperitoneal; details: in vivo, 216 h; method in brief: as §2
P388 [22] = test: Antitumor activity against mouse P388 cells allografted in DBA/2 mouse assessed as host survival at 40 mg/kg/day, ip for 9 days compound administered through water+alcohol vehicle relative to control; format: functional; details: route intraperitoneal; method in brief: as §1
Mus musculus [23] = test: Toxicity in DBA/2 mouse allografted with mouse P388 cells assessed as change in body weight at 40 mg/kg/day, ip for 9 days compound administered through water+alcohol vehicle; format: organism-based; design: route intraperitoneal; details: in vivo, 216 h; method in brief: as §2
P388 [24] = test: Antitumor activity against mouse P388 cells allografted in DBA/2 mouse assessed as host survival at 365 mg/kg/day, ip for 9 days compound administered through water+alcohol vehicle relative to control; format: functional; details: route intraperitoneal; method in brief: as §1
P388 [25] = test: Antitumor activity against mouse P388 cells allografted in DBA/2 mouse assessed as host survival at 160 mg/kg/day, ip for 9 days compound administered through water+alcohol vehicle relative to control; format: functional; details: route intraperitoneal; method in brief: as §1
P388 [26] = test: Antitumor activity against mouse P388 cells allografted in DBA/2 mouse at 480 mg/kg/day, ip for 9 days; format: functional, organism-based; method in brief: as §3
Mus musculus [27] = test: Toxicity in DBA/2 mouse allografted with mouse P388 cells at >80 mg/kg/day, ip for 9 days; format: organism-based; details: in vivo, 216 h; method in brief: as §2
P388 [28] = test: Antitumor activity against mouse P388 cells allografted in DBA/2 mouse assessed as host survival at 9 mg/kg/day, ip for 9 days compound administered through water+alcohol vehicle relative to control; format: functional; details: route intraperitoneal; method in brief: as §1
Mus musculus [29] = test: Toxicity in DBA/2 mouse allografted with mouse P388 cells assessed as change in body weight at 9 mg/kg/day, ip for 9 days compound administered through water+alcohol vehicle; format: organism-based; design: route intraperitoneal; details: in vivo, 216 h
P388 [30] = test: Antitumor activity against mouse P388 cells allografted in DBA/2 mouse assessed as host survival at 4 mg/kg/day, ip for 9 days compound administered through saline vehicle relative to control; format: functional; details: route intraperitoneal; method in brief: as §1
Mus musculus [31] = test: Toxicity in DBA/2 mouse allografted with mouse P388 cells assessed as change in body weight at 4 mg/kg/day, ip for 9 days compound administered through saline vehicle; format: organism-based; design: route intraperitoneal; details: in vivo, 216 h

## COC(=O)/C=C/C(=O)O[C@@H]1C(OC)=C[C@]23CCCN2CCc2cc4c(cc2[C@H]13)OCO4
P388 [1]
  T/C: 134%
Mus musculus [2]
  Activity: -0.9 g
Mus musculus [3]
  Activity: 0.5 g
Mus musculus [4]
  Activity: -0.7 g
Mus musculus [5]
  Activity: -1.2 g
P388 [6]
  T/C: 134%
P388 [7]
  T/C: 125%
P388 [8]
  T/C: 147%
P388 [9]
  T/C: 145%
P388 [10]
  T/C: 136%
Mus musculus [11]
  Activity: -1 g
Mus musculus [12]
  Activity: -1.5 g

## C=C(CC(=O)OC)C(=O)O[C@@H]1C(OC)=C[C@]23CCCN2CCc2cc4c(cc2[C@H]13)OCO4 (single isomer, unassigned) [listing 1 of 2 here]
Mus musculus [13]
  Activity: Toxic

## COC(=O)/C=C/C=C/C(=O)O[C@@H]1C(OC)=C[C@]23CCCN2CCc2cc4c(cc2[C@H]13)OCO4
P388 [14]
  Activity: inactive

## C=C(CC(=O)OC)C(=O)O[C@@H]1C(OC)=C[C@]23CCCN2CCc2cc4c(cc2[C@H]13)OCO4
Mus musculus [15]
  Activity: Toxic
Mus musculus [16]
  Activity: -1.1 g
Mus musculus [17]
  Activity: -0.1 g
P388 [18]
  T/C: 173%
Mus musculus [19]
  Activity: -3 g
P388 [20]
  T/C: 169%
Mus musculus [21]
  Activity: -1.4 g
P388 [22]
  T/C: 135%
Mus musculus [23]
  Activity: -1.3 g
P388 [24]
  T/C: 198%
P388 [25]
  T/C: 167%

## C=C(CC(=O)OC)C(=O)O[C@@H]1C(OC)=C[C@]23CCCN2CCc2cc4c(cc2[C@H]13)OCO4 (single isomer, unassigned) [listing 2 of 2 here]
P388 [26]
  Activity: inactive

## COC(=O)/C=C(\C)C(=O)O[C@@H]1C(OC)=C[C@]23CCCN2CCc2cc4c(cc2[C@H]13)OCO4
P388 [14]
  Activity: inactive

## COC1=C[C@]23CCCN2CCc2cc4c(cc2[C@@H]3[C@@H]1OC(=O)[C@@H](O)c1ccccc1)OCO4
P388 [14]
  Activity: inactive
Mus musculus [27]
  Activity: Toxic

## COC(=O)C[C@@](O)(CCC(C)C)C(=O)O[C@@H]1C(OC)=C[C@]23CCCN2CCc2cc4c(cc2[C@H]13)OCO4
P388 [28]
  T/C: 131%
Mus musculus [29]
  Activity: -2.2 g
P388 [30]
  T/C: 150%
Mus musculus [31]
  Activity: 0.5 g
